Results: ChEMBL document CHEMBL5385966, “Synthesis and biological evaluation of new naphthalimide-thiourea derivatives as potent antimicrobial agents active against multidrug-resistant Staphylococcus aureus and Mycobacterium tuberculosis” (RSC Med Chem, 2024)
In brackets after ≈: the same amount, converted by molar mass. Activity calls are given as the source filed them. The rule behind the calls is not given here.

Experiments:
[1] = tested on: Staphylococcus aureus; test: Antibacterial activity against methicillin/ceftriaxone/meropenem/gentamycin/linezolid-resistant Staphylococcus aureus NRS10119 clinical isolate assessed as bacterial growth inhibition incubated for 16 to 18 hrs by CLSI based antibiotic susceptibility testing method; type: functional; details: time 16-18 hrs
In short: (§1)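 Broth microdilution in cation-adjusted Mueller-Hinton broth. Compounds were tested at […], with levofloxacin as reference and medium-only controls. Plates were incubated at 37 °C for 16-18 h. MIC was the lowest concentration with no visible growth; three independent determinations, each in duplicate.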

[2] = Cytotoxicity against African green monkey Vero cells by MTT assay; type: toxicity, cell-based; details: chlorocebus sabaeus
In short: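 Vero cells were seeded at ~10³ per well at 37 °C, 5% CO2. After 24 h, compounds were added at 5-100 mg/L for 72 h. […] was added for 4 h, formazan was dissolved in DMSO and read at 540 nm. CC50 was taken as the lowest concentration reducing viability by 50%; doxorubicin was the positive control; triplicate.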

[3] = tested on: Staphylococcus aureus; test: Antibacterial activity against methicillin/ceftriaxone-resistant Staphylococcus aureus NRS10194 clinical isolate assessed as bacterial growth inhibition incubated for 16 to 18 hrs by CLSI based antibiotic susceptibility testing method; type: functional; details: time 16-18 hrs; in short: as §1
[4] = tested on: Klebsiella pneumoniae; test: Antibacterial activity against Klebsiella pneumoniae BAA 1705 assessed as bacterial growth inhibition incubated for 16 to 18 hrs by CLSI based antibiotic susceptibility testing method; type: functional, organism-based; details: time 16-18 hrs; in short: as §1
[5] = tested on: Staphylococcus aureus; test: Antibacterial activity against methicillin/ceftriaxone/meropenem-resistant Staphylococcus aureus NRS10193 clinical isolate assessed as bacterial growth inhibition incubated for 16 to 18 hrs by CLSI based antibiotic susceptibility testing method; type: functional; details: time 16-18 hrs; in short: as §1
[6] = tested on: Staphylococcus aureus; test: Antibacterial activity against methicillin/ceftriaxone/meropenem/vancomycin/teicoplanin-resistant Staphylococcus aureus VRS12 clinical isolate assessed as bacterial growth inhibition incubated for 16 to 18 hrs by CLSI based antibiotic susceptibility testing method; type: functional; details: time 16-18 hrs; in short: as §1
[7] = Selectivity index, ratio of CC50 for African green monkey Vero cells to MIC for Staphylococcus aureus ATCC 29213; type: toxicity, cell-based; details: read-out: Selectivity Index
[8] = tested on: Staphylococcus aureus; test: Antibacterial activity against methicillin/ceftriaxone/meropenem/vancomycin/teicoplanin-resistant Staphylococcus aureus VRS4 clinical isolate assessed as bacterial growth inhibition incubated for 16 to 18 hrs by CLSI based antibiotic susceptibility testing method; type: functional; details: time 16-18 hrs; in short: as §1
[9] = tested on: Pseudomonas aeruginosa; test: Antibacterial activity against Pseudomonas aeruginosa ATCC 27853 assessed as bacterial growth inhibition incubated for 16 to 18 hrs by CLSI based antibiotic susceptibility testing method; type: functional, organism-based; details: time 16-18 hrs; in short: as §1
[10] = tested on: Staphylococcus aureus; test: Antibacterial activity against methicillin/ceftriaxone/meropenem-resistant Staphylococcus aureus NRS10186 clinical isolate assessed as bacterial growth inhibition incubated for 16 to 18 hrs by CLSI based antibiotic susceptibility testing method; type: functional; details: time 16-18 hrs; in short: as §1
[11] = tested on: Staphylococcus aureus; test: Antibacterial activity against methicillin/ceftriaxone/meropenem/gentamycin/linezolid-resistant Staphylococcus aureus NRS10100 clinical isolate assessed as bacterial growth inhibition incubated for 16 to 18 hrs by CLSI based antibiotic susceptibility testing method; type: functional; details: time 16-18 hrs; in short: as §1
[12] = tested on: Staphylococcus aureus; test: Antibacterial activity against methicillin/ceftriaxone/meropenem-resistant Staphylococcus aureus NRS10191 clinical isolate assessed as bacterial growth inhibition incubated for 16 to 18 hrs by CLSI based antibiotic susceptibility testing method; type: functional; details: time 16-18 hrs; in short: as §1
[13] = tested on: Mycolicibacterium fortuitum; test: Antimycobacterial activity against Mycobacterium fortuitum ATCC 6841 assessed as bacterial growth inhibition incubated for 72 hrs by resazurin dye based broth microdilution method; type: functional, organism-based
In short: (§2)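 Broth microdilution in Middlebrook 7H9 with 10% ADC-Tween-80 (0.2% glycerol, 0.05% Tween-80), inoculum ~10⁶ cfu/mL. Compounds came from 10 mg/mL DMSO stocks and were tested as two-fold serial dilutions at 37 °C, 7 days for M. tuberculosis H37Rv and 72 h for NTM. Growth was read visually with PrestoBlue resazurin dye; MIC was the lowest concentration preventing growth. Triplicate determinations, each in duplicate.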

[14] = tested on: Mycobacteroides chelonae; test: Antimycobacterial activity against Mycobacteroides chelonae ATCC 35752 assessed as bacterial growth inhibition incubated for 72 hrs by resazurin dye based broth microdilution method; type: functional, organism-based; in short: as §2
[15] = tested on: Staphylococcus aureus; test: Antibacterial activity against methicillin/ceftriaxone/meropenem-resistant Staphylococcus aureus NRS10198 clinical isolate assessed as bacterial growth inhibition incubated for 16 to 18 hrs by CLSI based antibiotic susceptibility testing method; type: functional; details: time 16-18 hrs; in short: as §1
[16] = tested on: Staphylococcus aureus; test: Antibacterial activity against methicillin-sensitive Staphylococcus aureus ATCC 29213 clinical isolate assessed as bacterial growth inhibition incubated for 16 to 18 hrs by CLSI based antibiotic susceptibility testing method; type: functional; details: time 16-18 hrs; in short: as §1
[17] = tested on: Mycobacteroides abscessus; test: Antimycobacterial activity against Mycobacterium abscessus ATCC 19977 assessed as bacterial growth inhibition incubated for 72 hrs by resazurin dye based broth microdilution method; type: functional, organism-based; in short: as §2
[18] = tested on: Mycobacterium tuberculosis; test: Antimycobacterial activity against Mycobacterium tuberculosis H37Rv ATCC 27294 assessed as bacterial growth inhibition incubated for 7 days by resazurin dye based broth microdilution method; type: functional; details: H37Rv ATCC 27294, 168 h, time 7 day; in short: as §2
[19] = tested on: Escherichia coli; test: Antibacterial activity against Escherichia coli ATCC 25922 assessed as bacterial growth inhibition incubated for 16 to 18 hrs by CLSI based antibiotic susceptibility testing method; type: functional, organism-based; details: time 16-18 hrs; in short: as §1
[20] = tested on: Acinetobacter baumannii; test: Antibacterial activity against Acinetobacter baumannii BAA 1605 assessed as bacterial growth inhibition incubated for 16 to 18 hrs by CLSI based antibiotic susceptibility testing method; type: functional, organism-based; details: time 16-18 hrs; in short: as §1
[21] = tested on: Staphylococcus aureus; test: Antibacterial activity against Staphylococcus aureus ATCC 29213 assessed as bacterial growth inhibition incubated for 16 to 18 hrs by CLSI based antibiotic susceptibility testing method; type: functional; details: time 16-18 hrs; in short: as §1
[22] = tested on: Staphylococcus aureus; test: Antibacterial activity against methicillin/ceftriaxone/meropenem-resistant Staphylococcus aureus NRS10129 clinical isolate assessed as bacterial growth inhibition incubated for 16 to 18 hrs by CLSI based antibiotic susceptibility testing method; type: functional; details: time 16-18 hrs; in short: as §1
[23] = tested on: Staphylococcus aureus; test: Antibacterial activity against methicillin/ceftriaxone/meropenem/gentamycin/vancomycin/teicoplanin-resistant Staphylococcus aureus VRS1 clinical isolate assessed as bacterial growth inhibition incubated for 16 to 18 hrs by CLSI based antibiotic susceptibility testing method; type: functional; details: time 16-18 hrs; in short: as §1
[24] = tested on: Staphylococcus aureus; test: Antibacterial activity against methicillin/ceftriaxone/meropenem-resistant Staphylococcus aureus NRS10192 clinical isolate assessed as bacterial growth inhibition incubated for 16 to 18 hrs by CLSI based antibiotic susceptibility testing method; type: functional; details: time 16-18 hrs; in short: as §1

SMILES	MIC [1] [µg/mL]	CC50 [2] [µg/mL]	MIC [3] [µg/mL]	growth inhibition (GI) [4]	MIC [5] [µg/mL]	MIC [6] [µg/mL]	selectivity ratio [7]	MIC [8] [µg/mL]	growth inhibition (GI) [9]	MIC [10] [µg/mL]	MIC [11] [µg/mL]	MIC [12] [µg/mL]	growth inhibition (GI) [13]	growth inhibition (GI) [14]	MIC [15] [µg/mL]	MIC [16] [µg/mL]	growth inhibition (GI) [17]	MIC [18] [µg/mL]	growth inhibition (GI) [19]	growth inhibition (GI) [20]	other results
O=C(CN1C(=O)c2cccc3cccc(c23)C1=O)N1CCC(NC(=S)NC2CCCCCC2)CC1	0.25 (≈ 0.507 µM)	> 100	0.25 (≈ 0.507 µM)	inactive	0.25 (≈ 0.507 µM)	0.25 (≈ 0.507 µM)	> 400	0.25 (≈ 0.507 µM)	inactive	0.25 (≈ 0.507 µM)	0.25 (≈ 0.507 µM)	0.25 (≈ 0.507 µM)	inactive	inactive	0.25 (≈ 0.507 µM)	0.25 (≈ 0.507 µM)	inactive	> 64	inactive	inactive	MIC [21]: 0.25 µg/mL (≈ 0.507 µM); MIC [22]: 0.25 µg/mL (≈ 0.507 µM); MIC [23]: 0.25 µg/mL (≈ 0.507 µM); MIC [24]: 0.25 µg/mL (≈ 0.507 µM)
O=C(CN1C(=O)c2cccc3cccc(c23)C1=O)NC1CCN(C(=S)NC2CCCCC2)CC1	0.125 (≈ 0.261 µM)	> 10	0.25 (≈ 0.522 µM)	inactive	0.125 (≈ 0.261 µM)	0.25 (≈ 0.522 µM)	> 40	0.25 (≈ 0.522 µM)	inactive	0.125 (≈ 0.261 µM)	0.25 (≈ 0.522 µM)	0.125 (≈ 0.261 µM)	inactive	inactive	0.25 (≈ 0.522 µM)	0.25 (≈ 0.522 µM)	inactive	> 64	inactive	inactive	MIC [21]: 0.25 µg/mL (≈ 0.522 µM); MIC [22]: 0.5 µg/mL (≈ 1.04 µM); MIC [23]: 0.5 µg/mL (≈ 1.04 µM); MIC [24]: 0.25 µg/mL (≈ 0.522 µM)
O=C1c2cccc3cccc(c23)C(=O)N1CCN1CCN(C(=S)Nc2ccccc2)CC1	4 (≈ 9 µM)	> 100	4 (≈ 9 µM)	inactive	2 (≈ 4.5 µM)	4 (≈ 9 µM)	> 50	2 (≈ 4.5 µM)	inactive	4 (≈ 9 µM)	4 (≈ 9 µM)	2 (≈ 4.5 µM)	inactive	inactive	2 (≈ 4.5 µM)	4 (≈ 9 µM)	inactive	> 64	inactive	inactive	MIC [21]: 2 µg/mL (≈ 4.5 µM); MIC [22]: 4 µg/mL (≈ 9 µM); MIC [23]: 4 µg/mL (≈ 9 µM); MIC [24]: 2 µg/mL (≈ 4.5 µM)
O=C(CN1C(=O)c2cccc3cccc(c23)C1=O)N1CCN(C(=S)NC2CCCCC2)CC1	0.25 (≈ 0.538 µM)	> 100	0.125 (≈ 0.269 µM)	inactive	0.25 (≈ 0.538 µM)	0.25 (≈ 0.538 µM)	> 400	0.25 (≈ 0.538 µM)	inactive	0.125 (≈ 0.269 µM)	0.5 (≈ 1.08 µM)	0.25 (≈ 0.538 µM)	inactive	inactive	0.25 (≈ 0.538 µM)	0.125 (≈ 0.269 µM)	inactive	> 64	inactive	inactive	MIC [21]: 0.25 µg/mL (≈ 0.538 µM); MIC [22]: 0.25 µg/mL (≈ 0.538 µM); MIC [23]: 0.25 µg/mL (≈ 0.538 µM); MIC [24]: 0.125 µg/mL (≈ 0.269 µM)
O=C(CN1C(=O)c2cccc3cccc(c23)C1=O)N1CCC(NC(=S)Nc2ccccc2)CC1	0.25 (≈ 0.529 µM)	> 100	1 (≈ 2.12 µM)	inactive	0.25 (≈ 0.529 µM)	0.5 (≈ 1.06 µM)	> 200	0.25 (≈ 0.529 µM)	inactive	0.25 (≈ 0.529 µM)	1 (≈ 2.12 µM)	0.25 (≈ 0.529 µM)	inactive	inactive	0.25 (≈ 0.529 µM)	1 (≈ 2.12 µM)	inactive	> 64	inactive	inactive	MIC [21]: 0.5 µg/mL (≈ 1.06 µM); MIC [22]: 1 µg/mL (≈ 2.12 µM); MIC [23]: 0.5 µg/mL (≈ 1.06 µM); MIC [24]: 0.25 µg/mL (≈ 0.529 µM)
O=C(CN1C(=O)c2cccc3cccc(c23)C1=O)N1CCC(NC(=S)NC2CCCCC2)CC1	0.125 (≈ 0.261 µM)	> 100	0.125 (≈ 0.261 µM)	inactive	0.125 (≈ 0.261 µM)	0.125 (≈ 0.261 µM)	> 800	0.125 (≈ 0.261 µM)	inactive	0.125 (≈ 0.261 µM)	0.125 (≈ 0.261 µM)	0.125 (≈ 0.261 µM)	inactive	inactive	0.125 (≈ 0.261 µM)	0.125 (≈ 0.261 µM)	inactive	> 64	inactive	inactive	MIC [21]: 0.125 µg/mL (≈ 0.261 µM); MIC [22]: 0.125 µg/mL (≈ 0.261 µM); MIC [23]: 0.125 µg/mL (≈ 0.261 µM); MIC [24]: 0.125 µg/mL (≈ 0.261 µM)
O=C(CCN1C(=O)c2cccc3cccc(c23)C1=O)N1CCN(C(=S)NC2CCCCC2)CC1	2 (≈ 4.18 µM)	> 50	2 (≈ 4.18 µM)	inactive	4 (≈ 8.36 µM)	2 (≈ 4.18 µM)	> 50	1 (≈ 2.09 µM)	inactive	1 (≈ 2.09 µM)	4 (≈ 8.36 µM)	2 (≈ 4.18 µM)	inactive	inactive	1 (≈ 2.09 µM)	2 (≈ 4.18 µM)	inactive	> 64	inactive	inactive	MIC [21]: 1 µg/mL (≈ 2.09 µM); MIC [22]: 2 µg/mL (≈ 4.18 µM); MIC [23]: 2 µg/mL (≈ 4.18 µM); MIC [24]: 1 µg/mL (≈ 2.09 µM)
O=C(CN1C(=O)c2cccc3cccc(c23)C1=O)NC1CCN(C(=S)NC2CCCCCC2)CC1	0.5 (≈ 1.01 µM)	> 100	1 (≈ 2.03 µM)	inactive	0.5 (≈ 1.01 µM)	1 (≈ 2.03 µM)	> 200	1 (≈ 2.03 µM)	inactive	0.5 (≈ 1.01 µM)	0.5 (≈ 1.01 µM)	0.5 (≈ 1.01 µM)	inactive	inactive	1 (≈ 2.03 µM)	1 (≈ 2.03 µM)	inactive	> 64	inactive	inactive	MIC [21]: 0.5 µg/mL (≈ 1.01 µM); MIC [22]: 1 µg/mL (≈ 2.03 µM); MIC [23]: 1 µg/mL (≈ 2.03 µM); MIC [24]: 1 µg/mL (≈ 2.03 µM)
